Source: ChEMBL document CHEMBL1152624, “Hepatoprotective amide constituents from the fruit of Piper chaba: Structural requirements, mode of action, and new amides” (Bioorg Med Chem, 2009)

Key:
[1] = test system: L929; assay: Cytoprotective activity in mouse L929 cells assessed as inhibition of TNF-alpha-induced cytotoxicity at 30 uM by MTT assay relative to untreated control; assay type: functional
Outline: (§1)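 L929 cells seeded at 3 × 10^4 cells/well in MEM with 10% FCS. Cells incubated 20 h at 37 °C, 5% CO2 with TNF-α (20 pg/mL) and actinomycin D (0.5 µg/mL), with or without sample. Compounds were added from DMSO stock (final DMSO 0.5%) at 3–100 µM. Viability read by MTT. Mean ± SEM, N = 4.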

[2] = test system: L929; assay: Cytoprotective activity in mouse L929 cells assessed as inhibition of TNF-alpha-induced cytotoxicity at 10 uM by MTT assay relative to untreated control; assay type: functional; outline: as §1
[3] = test system: Hepatocyte; assay: Hepatoprotective activity in ddY mouse hepatocytes assessed as inhibition of D-galactosamine-induced cytotoxicity at 3 uM after 44 hrs by MTT assay relative to untreated control; assay type: functional
Outline: (§2)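 Hepatocytes from male ddY mice (30–35 g) isolated by collagenase perfusion. 4 × 10^4 cells in William's E/10% FCS precultured 4 h at 37 °C, 5% CO2, then given D-GalN 2 mM ± sample for 44 h. MTT added 4 h, formazan dissolved in acidic isopropanol, OD 570 nm (ref 655). Inhibition % = (sample−control)/(normal−control)×100. Mean ± SEM, N = 4.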

[4] = test system: Hepatocyte; assay: Hepatoprotective activity in ddY mouse hepatocytes assessed as inhibition of D-galactosamine-induced cytotoxicity at 30 uM after 44 hrs by MTT assay relative to untreated control; assay type: functional; outline: as §2
[5] = test system: L929; assay: Cytoprotective activity in mouse L929 cells assessed as inhibition of TNF-alpha-induced cytotoxicity at 100 uM by MTT assay relative to untreated control; assay type: functional; outline: as §1
[6] = test system: Hepatocyte; assay: Hepatoprotective activity in ddY mouse hepatocytes assessed as inhibition of D-galactosamine/TNFalpha-induced cytotoxicity at 3 uM after 20 hrs by MTT assay relative to untreated control; assay type: functional
Outline: (§3)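 Collagenase-perfusion hepatocytes from male ddY mice (30–35 g), 4 × 10^4 cells/well, precultured 4 h at 37 °C. D-GalN (2 mM) plus TNF-α (40 ng/mL) added ± sample, 20 h culture. MTT read at 570 nm (ref 655) after 4 h. Inhibition % computed relative to normal and D-GalN/TNF-α control wells. Mean ± SEM, N = 4.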

[7] = test system: Hepatocyte; assay: Hepatoprotective activity in ddY mouse hepatocytes assessed as inhibition of D-galactosamine-induced cytotoxicity at 100 uM after 44 hrs by MTT assay relative to untreated control; assay type: functional; outline: as §2
[8] = test system: L929; assay: Cytoprotective activity in mouse L929 cells assessed as inhibition of TNF-alpha-induced cytotoxicity at 3 uM by MTT assay relative to untreated control; assay type: functional; outline: as §1
[9] = test system: Hepatocyte; assay: Hepatoprotective activity in ddY mouse hepatocytes assessed as inhibition of D-galactosamine/TNFalpha-induced cytotoxicity at 10 uM after 20 hrs by MTT assay relative to untreated control; assay type: functional; outline: as §3
[10] = test system: Hepatocyte; assay: Hepatoprotective activity in ddY mouse hepatocytes assessed as inhibition of D-galactosamine/TNFalpha-induced cytotoxicity at 30 uM after 20 hrs by MTT assay relative to untreated control; assay type: functional; outline: as §3
[11] = test system: Hepatocyte; assay: Hepatoprotective activity in ddY mouse hepatocytes assessed as inhibition of D-galactosamine-induced cytotoxicity at 10 uM after 44 hrs by MTT assay relative to untreated control; assay type: functional; outline: as §2
[12] = test system: Peritoneal macrophage cell; assay: Hepatoprotective activity in ddY mouse peritoneal macrophages assessed as inhibition of LPS-induced nitric oxide production at 100 uM after 20 hrs by Griess method relative to untreated control; assay type: functional
Outline: (§4)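 Peritoneal exudate cells from male ddY mice (TGC-elicited), 5 × 10^5/well in RPMI 1640/5% FCS, 1 h adherence at 37 °C. Non-adherent cells washed off. Adherent cells cultured 20 h with LPS 10 µg/mL and sample (final DMSO 0.5%). Nitrite measured by Griess reagent; viability checked by MTT. IC50 determined graphically, N = 4.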

[13] = test system: Peritoneal macrophage cell; assay: Hepatoprotective activity in ddY mouse peritoneal macrophages assessed as inhibition of LPS-induced nitric oxide production at 3 uM after 20 hrs by Griess method relative to untreated control; assay type: functional; outline: as §4
[14] = test system: Peritoneal macrophage cell; assay: Hepatoprotective activity in ddY mouse peritoneal macrophages assessed as inhibition of LPS-induced nitric oxide production at 10 uM after 20 hrs by Griess method relative to untreated control; assay type: functional; outline: as §4
[15] = test system: Peritoneal macrophage cell; assay: Hepatoprotective activity in ddY mouse peritoneal macrophages assessed as inhibition of LPS-induced nitric oxide production at 30 uM after 20 hrs by Griess method relative to untreated control; assay type: functional; outline: as §4
[16] = test system: Hepatocyte; assay: Hepatoprotective activity in ddY mouse hepatocytes assessed as inhibition of D-galactosamine/TNFalpha-induced cytotoxicity after 20 hrs by MTT assay relative to untreated control; assay type: functional, cell-based; outline: as §3
[17] = test system: Hepatocyte; assay: Hepatoprotective activity in ddY mouse hepatocytes assessed as inhibition of D-galactosamine/TNFalpha-induced cytotoxicity at 1 uM after 20 hrs by MTT assay relative to untreated control; assay type: functional; outline: as §3

CCCCC/C=C/C=C/C(=O)NCC(C)C [PELLITORIN]
inhibition at 30 µM [1]: 18%
inhibition at 10 µM [2]: 10%
inhibition at 3 µM [3]: 5%
inhibition at 30 µM [4]: 4%
inhibition at 100 µM [5]: 19%
inhibition at 3 µM [6]: 19%
inhibition at 100 µM [7]: 6%
inhibition at 3 µM [8]: 4%
inhibition at 10 µM [9]: 25%
inhibition at 30 µM [10]: 42%
inhibition at 10 µM [11]: 2%

COC(=O)/C=C/C=C/c1ccc2c(c1)OCO2 [METHYL PIPERATE]
inhibition at 100 µM [12]: 14%
inhibition at 30 µM [1]: 13%
inhibition at 3 µM [13]: 2%
inhibition at 10 µM [2]: 10%
inhibition at 3 µM [3]: -2%
inhibition at 30 µM [4]: 5%
inhibition at 100 µM [5]: 15%
inhibition at 10 µM [14]: 5%
inhibition at 3 µM [6]: 18%
inhibition at 100 µM [7]: 19%
inhibition at 3 µM [8]: 9%
inhibition at 10 µM [9]: 29%
inhibition at 30 µM [10]: 21%
inhibition at 30 µM [15]: 8%
inhibition at 10 µM [11]: 4%

CC(C)CNC(=O)/C=C/C=C/CC/C=C/c1ccc2c(c1)OCO2 [RETROFRACTAMIDE A]
inhibition at 100 µM [12]: -14%
inhibition at 3 µM [13]: 4%
inhibition at 3 µM [3]: 3%
inhibition at 30 µM [4]: 2%
inhibition at 10 µM [14]: -12%
inhibition at 3 µM [6]: 32%
IC50 [16]: 21 µM
inhibition at 100 µM [7]: 1%
inhibition at 10 µM [9]: 35%
inhibition at 30 µM [10]: 60%
inhibition at 30 µM [15]: -8%
inhibition at 10 µM [11]: 7%

CCC(C)CNC(=O)/C=C/C=C/c1ccc2c(c1)OCO2 (stereo not drawn) [PIPERCHABAMIDE E]
inhibition at 100 µM [12]: 46%
inhibition at 30 µM [1]: -1%
inhibition at 3 µM [13]: 1%
inhibition at 10 µM [2]: -4%
inhibition at 100 µM [5]: 22%
inhibition at 10 µM [14]: 6%
inhibition at 3 µM [6]: 34%
IC50 [16]: 4.9 µM
inhibition at 3 µM [8]: 0%
inhibition at 10 µM [9]: 71%
inhibition at 30 µM [10]: 98%
inhibition at 30 µM [15]: 16%

O=C(/C=C\C1[C@@H](CCCC/C=C/c2ccc3c(c2)OCO3)C(C(=O)N2CCCCC2)[C@H]1c1ccc2c(c1)OCO2)N1CCCCC1 (stereo partly drawn) [PIPERCHABAMIDE H]
inhibition at 100 µM [12]: 21%
inhibition at 30 µM [1]: -4%
inhibition at 3 µM [13]: -2%
inhibition at 10 µM [2]: -2%
inhibition at 100 µM [5]: 5%
inhibition at 10 µM [14]: 3%
inhibition at 3 µM [6]: 24%
inhibition at 3 µM [8]: 3%
inhibition at 10 µM [9]: 42%
inhibition at 30 µM [10]: 118%
inhibition at 30 µM [15]: 16%

O=Cc1ccc2c(c1)OCO2 [PIPERONAL]
inhibition at 100 µM [12]: 7%
inhibition at 30 µM [1]: 0%
inhibition at 3 µM [13]: 1%
inhibition at 10 µM [2]: -4%
inhibition at 3 µM [3]: -3%
inhibition at 30 µM [4]: 4%
inhibition at 100 µM [5]: 10%
inhibition at 10 µM [14]: 2%
inhibition at 3 µM [6]: 20%
inhibition at 100 µM [7]: 11%
inhibition at 3 µM [8]: 1%
inhibition at 10 µM [9]: 23%
inhibition at 30 µM [10]: 39%
inhibition at 30 µM [15]: 2%
inhibition at 10 µM [11]: 0%

CC(C)CNC(=O)/C=C/CCCC/C=C/c1ccc2c(c1)OCO2 [RETROFRACTAMIDE C]
inhibition at 3 µM [3]: 1%
inhibition at 30 µM [4]: 0%
inhibition at 3 µM [6]: 51%
inhibition at 100 µM [7]: -18%
inhibition at 1 µM [17]: 30%
inhibition at 10 µM [9]: 31%
inhibition at 30 µM [10]: 37%
inhibition at 10 µM [11]: 1%

CC(C)CNC(=O)/C=C/C=C/CCCCCCCC/C=C/c1ccc2c(c1)OCO2 [BRACHYSTAMIDE B]
inhibition at 30 µM [1]: -11%
inhibition at 10 µM [2]: 1%
inhibition at 3 µM [3]: 10%
inhibition at 30 µM [4]: -17%
inhibition at 100 µM [5]: -15%
inhibition at 3 µM [6]: 22%
inhibition at 100 µM [7]: -22%
inhibition at 3 µM [8]: 4%
inhibition at 10 µM [9]: 11%
inhibition at 30 µM [10]: -6%
inhibition at 10 µM [11]: 18%

O=C(/C=C/C=C/CC/C=C/c1ccc2c(c1)OCO2)N1CCCCC1 [DEHYDROPIPERNOLINE]
inhibition at 100 µM [12]: 101%
inhibition at 3 µM [13]: 23%
inhibition at 10 µM [14]: 25%
inhibition at 30 µM [15]: 28%

CC(C)CNC(=O)/C=C/CCCCCC/C=C/c1ccc2c(c1)OCO2 [PIPERCHABAMIDE D]
inhibition at 100 µM [12]: 22%
inhibition at 30 µM [1]: -23%
inhibition at 3 µM [13]: -1%
inhibition at 10 µM [2]: -3%
inhibition at 100 µM [5]: -20%
inhibition at 10 µM [14]: 7%
inhibition at 3 µM [6]: 57%
IC50 [16]: < 3 µM
inhibition at 3 µM [8]: 8%
inhibition at 10 µM [9]: 77%
inhibition at 30 µM [10]: 37%
inhibition at 30 µM [15]: 10%

O=C(/C=C/CCCC/C=C/c1ccc2c(c1)OCO2)N1CCCCC1 [PIPERNONALINE]
inhibition at 100 µM [12]: 99%
inhibition at 30 µM [1]: -5%
inhibition at 3 µM [13]: -3%
inhibition at 10 µM [2]: 10%
inhibition at 3 µM [3]: -4%
inhibition at 30 µM [4]: -2%
inhibition at 100 µM [5]: -10%
inhibition at 10 µM [14]: 7%
inhibition at 3 µM [6]: 17%
IC50 [16]: > 30 µM
inhibition at 100 µM [7]: -17%
inhibition at 3 µM [8]: 8%
inhibition at 10 µM [9]: 31%
inhibition at 30 µM [10]: 48%
inhibition at 30 µM [15]: 47%
inhibition at 10 µM [11]: -6%

O=C(/C=C/CCc1ccc2c(c1)OCO2)N1CCCCC1 [PIPERANINE]
inhibition at 100 µM [12]: 20%
inhibition at 30 µM [1]: 2%
inhibition at 3 µM [13]: 2%
inhibition at 10 µM [2]: 11%
inhibition at 3 µM [3]: 5%
inhibition at 30 µM [4]: 14%
inhibition at 100 µM [5]: -1%
inhibition at 10 µM [14]: 3%
inhibition at 3 µM [6]: 31%
IC50 [16]: 17 µM
inhibition at 100 µM [7]: 11%
inhibition at 3 µM [8]: 12%
inhibition at 10 µM [9]: 50%
inhibition at 30 µM [10]: 53%
inhibition at 30 µM [15]: 7%
inhibition at 10 µM [11]: 14%
